# Source: PubChem BioAssay
# Tn6 DDE FP – disrupts Tn6 cyclic peptide binding to fibrin D-Dimer-E complex; 370,000 compounds, 0.21% hits; inhibition, % at 8.3 µM; Fibrin DD(E) TRITC-Tn6 fluorescence polarization displacement;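 active means inhibition above a per-campaign cutoff: mean of compounds within control limits plus 3 SD, cut at about 15% in these data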
# Tn7 DDE FP – DD(E)-Tn7 binding inhibition, primary FP screen; AID 720508; P02675; 370,000 compounds, 0.13% hits; FP displacement of FITC-Tn7 peptide from fibrin DD(E); 0% = median of compound wells per plate; inhibition, % at 8.3 µM;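 active means inhibition above the mean of compounds falling within the control limits plus 3 SD of them, cut at about 14% in these data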
#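 Test system – human fibrin DD(E) · Times – 10 min preincubation, 3 h with tracer, room temperature · Detection – fluorescence polarization of the labelled Tn7 tracer · Measure – percent inhibition normalized to high-control wells · Benchmarks – high control wells with 10 µM unlabelled Aha-Tn7 peptide (full inhibition) · Repeats – singlicate testing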
# proKLK7 act – activators of human kallikrein-7 zymogen | P49862 | purified proKLK7, EDANS-DABCYL substrate fluorescence; 100% is mature enzyme control, 0% vehicle | activation, % at 7 µM | 370,000 compounds, 0.9% hits | AID 652039;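 active means activation above the mean of all tested compounds plus 3 SD, computed per campaign excluding outliers beyond control limits, cut at about 13% in these data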
# Target sequence (P49862 whole entry, looked up): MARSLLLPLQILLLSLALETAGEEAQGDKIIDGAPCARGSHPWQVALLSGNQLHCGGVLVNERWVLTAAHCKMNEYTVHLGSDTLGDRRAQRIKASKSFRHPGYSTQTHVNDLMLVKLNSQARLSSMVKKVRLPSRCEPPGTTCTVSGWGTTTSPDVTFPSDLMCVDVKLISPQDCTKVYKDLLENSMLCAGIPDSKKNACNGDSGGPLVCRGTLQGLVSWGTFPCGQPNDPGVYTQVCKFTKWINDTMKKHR
# CRFBP-R2 block – CRF-BP/CRF-R2 complex antagonism | 350,000 compounds, 0.59% hits | HEK293 CRF-R2/CRF-BP, CRF-induced calcium fluorescence | inhibition, % at 11.8 µM;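 active means inhibition of the ligand-induced calcium signal above about 50% at the single tested concentration, limit read from the data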
# CendR NRP1 mod – alters CendR peptide binding to human NRP-1; O14786; FAM-RPARPAR peptide binding to NRP-1, fluorescence polarization; inhibition, % at 25 µM; 360,000 compounds, 0.85% hits; AID 602438;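 active means inhibition or corrected inhibition above about 18%, plus a signal ratio from 0.5 to 1.5, limit read from the data, passing the limit was not always enough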
# CRFR2-BP ag – CRF-BP/CRF-R2 complex agonism; HEK293 CRF-R2/CRF-BP, calcium dye fluorescence (FLIPR); percent of saturating CRF peptide response; activation, % at 13.2 µM; 350,000 compounds, 0.46% hits;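 active means activation of at least 50%, plus an integration ratio under a set limit after plate pattern correction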
# A number is an active result; . = inactive; / = no result given; ! = not active in a repeat. In the library only some 2.9% were active in any assay of this set; here they are far more common.
SMILES,Tn6 DDE FP,Tn7 DDE FP,proKLK7 act,CRFBP-R2 block,CendR NRP1 mod,CRFR2-BP ag
CC(=O)N1N=C2C3CCN(CC3)C2C1c1cccc2ccccc12 (configuration not stated),.,.,.,.,.,81
COc1ccc(-[n+]2c(-c3ccccc3)cc(-c3ccc(C)cc3)cc2-c2ccccc2)cc1,.,.,.,.,.,82
O=C(c1c[nH]c2ccc(S(=O)(=O)N3CCOCC3)cc2c1=O)N1CCC2(CC1)OCCO2,.,.,.,.,28,.
O=C(O)CC1OCC=C2CN3CCC45C6=CC(=O)C(=O)C([N+](=O)[O-])=C6NC4C1C2CC35 (configuration not stated),/,/,/,.,25,.
O=C(Nc1cccc(C(F)(F)F)c1)OC1CN2CCC1CC2 (configuration not stated),.,.,.,.,.,.
O=c1oc2ccccc2c(O)c1C(c1ccc([N+](=O)[O-])cc1)c1c(O)c2ccccc2oc1=O,.,.,.,82,.,.
Cc1ccc(C(=O)C2CN3CCC2CC3)cc1 (configuration not stated),.,.,.,.,26,.
CN(C)c1ccc(/C=C/[N+](=O)[O-])cc1,.,.,.,.,.,101
CCCCN1CCN(C(=O)COc2cc(=O)n(C)c3ccccc23)CC1,.,.,.,/,/,/
Fc1ccc2nc(-c3ccc(CN4CCC(n5nnc6ccccc65)CC4)cc3)c(-c3ccccc3)nc2c1,.,.,.,/,/,/
COc1cccc(-c2ccc3c(c2)C2c4cnnn4-c4ccccc4C(=O)N2CC3)c1 (configuration not stated),.,.,.,/,/,/
CNP(=O)(Oc1ccccc1)OC12CC3CC(CC(C3)C1)C2 (configuration not stated),.,.,.,78,.,.
Brc1ccc2c(c1)-n1nncc1CNC2,.,.,.,/,/,/
COc1ccc([C@@H]2C[C@H]3[C@@H](CN2)CON3C)cc1,.,.,.,/,/,/
O=P(Nc1ccccc1)(Oc1ccccc1)Oc1ccccc1,.,.,.,.,.,.
Cc1c(P(=S)(c2ccccc2)c2ccccc2)[n+]2ccccc2n1C,.,.,.,.,34!,.
C=CCn1cc(C=C2C(=O)NC(=O)NC2=O)c2ccccc21,.,.,.,.,.,.
CC(NC(=O)OC1CC2CCC1(C)C2(C)C)P(=O)(Oc1ccccc1)Oc1ccccc1 (configuration not stated),.,.,/,/,/,/
C=CCn1c(O)c(C(CC)=NCCC2=CCCCC2)c(=O)[nH]c1=O,.,.,.,.,30,.
O=C1C2CCN(CC2)C1Cc1ccc(OCCOc2ccccc2)cc1 (configuration not stated),.,.,.,.,28,.
COc1ccc(-c2cc(-c3ccccc3)[n+](C)c(-c3ccccc3)c2)cc1,.,.,.,.,.,.
O=C(NCCN1CCC2(CC1)C(=O)NCN2c1ccccc1)c1ccc(Cl)cc1,.,.,.,/,/,/
CN(C)C(=O)Oc1ccc(OC(=O)c2ccccc2)cc1,.,.,.,.,.,.
CN1CC[C@@]2(C)c3cc(O)ccc3N(C)C2O1 (some centres not stated),/,/,/,.,.,.
C=C[C@@H]1C2=CCOC(=O)C2=CO[C@H]1O[C@@H]1O[C@H](CO)[C@@H](O)[C@H](O)[C@H]1O,.,.,.,.,24,.
SMILES,Tn6 DDE FP,Tn7 DDE FP,proKLK7 act,CRFBP-R2 block,CendR NRP1 mod,CRFR2-BP ag
COC(=O)C1=C(c2cccc(OCc3ccccc3)c2)C[C@@H]2CC[C@H]1N2C,.,.,.,.,.,.
CN(C(=O)Oc1ccc(C(=O)c2ccc(Cl)cc2)cc1)c1ccccc1,.,.,.,50,.,.
CN1c2ccc(Br)cc2[C@@H]2NCC[C@@H]2[C@@H]1CO,.,.,.,/,/,/
Oc1c(Br)cc(Br)cc1Br,.,.,.,.,.,.
COC(=O)C1=C(c2ccc(-c3ccccc3)c(F)c2)C[C@@H]2CC[C@H]1N2C(=O)N1CCC(C)CC1,.,.,.,.,25,.
NC(N)=N/N=C/c1ccc(N(c2ccccc2)c2ccccc2)cc1,.,.,.,.,25,.
COC(=O)C1=C(c2cccc(C#N)c2)C[C@@H]2CC[C@H]1N2C(=O)NC1CCCCC1,.,.,.,.,.,.
O=c1[nH]c2ccccc2n1C1CCN(C(c2cc3ccccc3o2)c2nnnn2-c2ccc3c(c2)OCCO3)CC1 (configuration not stated),.,15,.,/,.,/
OC(c1cccc(Cl)c1)(c1cccc(Cl)c1)C1CN2CCC1CC2 (configuration not stated),.,.,.,.,40,.
CCCNC(=O)N1[C@H]2CC[C@@H]1C(C(=O)OC)=C(c1ccc(S(C)(=O)=O)cc1)C2,.,.,.,.,.,.
COc1cccc(NC2=NCCS2)c1,.,.,.,/,/,/
Cc1cc(N2CCNC[C@H]2C)ccc1N1CC[C@H](O)C1,.,.,.,/,/,/
CCN(CC)c1ccc(N=Cc2c(O)n(CCc3ccc(OC)c(OC)c3)c(=O)[nH]c2=O)cc1,.,.,.,.,.,127
O=c1[nH]c2ccccc2n1C1CCN(C(c2cccc3ccccc23)c2nnnn2-c2ccc3c(c2)OCCO3)CC1 (configuration not stated),.,.,.,/,.,/
Cc1ccc2c(c1)Oc1ccccc1N=C2,.,.,.,65,.,.
Oc1c(Br)c(Br)c(Br)c(Br)c1Br,/,/,/,58,.,.
COc1cc(C)c(CN2CCN(c3ccccc3)CC2)cc1C,.,.,.,.,36,.
CCn1cc(C(=O)N2CCC3(CC2)OCCO3)c(=O)c2cc(S(=O)(=O)N3CCCC3)ccc21,.,.,.,.,.,.
c1ccc(Nc2ccc(Nc3ccccc3)cc2)cc1,.,.,.,.,29,.
CCc1ccc(N2C(=O)NC(=O)/C(=C\c3cccn3CCOc3ccc(C(C)C)cc3)C2=O)cc1,.,.,.,.,36,.
O=C(/C=C/c1c[nH]c2ccccc12)c1c(O)n(CCc2ccccc2)c(=O)[nH]c1=O,.,.,.,.,.,166
O=C(O)CC1OCC=C2CN3CCC45c6ccccc6NC4C1C2CC35 (configuration not stated),.,.,.,.,.,.
CC(NC(=O)OCc1ccccc1)[P+](=O)O (configuration not stated),.,.,.,/,/,/
O=C1NC(=O)C(=Cc2cn(CCOc3ccc4c(c3)OCO4)c3ccccc23)C(=O)N1,/,/,/,.,.,59
C=CC[N+]1(C)C2CCC1CC(O)C2 (configuration not stated),.,.,.,.,21,.
CCN(CCO)c1ccc(N=Cc2c(O)n(C)c(=S)[nH]c2=O)cc1,.,.,.,.,.,87
COc1ccccc1N1CCN(Cc2c(F)cccc2Cl)CC1,.,.,.,61,.,.
